Source: PubChem
An excerpt weighted towards active compounds, which were near 1.9% of everything screened.
SR-BI uptake up – activators of SR-BI mediated HDL lipid uptake; CHO ldlA[mSR-BI] cells, DiI-HDL uptake fluorescence, 3 h; 100 = double the neutral-control signal; activation, % at 12.5 µM; hit rate 0.096% among 320,000;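 active = mean replicate activation of at least 60% and every replicate at or above 60%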;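 also: 0% = median plate neutral-control signal and 100% = twice that signal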
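Test system: SR-BI-overexpressing, LDLR-lacking CHO cells; Medium: Ham's F12 with 0.5% BSA, HEPES 25 mM, pH 7.4; Schedule: 3 h, 37 °C; Technique: bottom-read fluorescence, 550/595 nm.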
GRK2 inh – blocks RNA aptamer binding to human GRK2 | P25098 | hit rate 0.59% among 330,000 | AID 488847 | inhibition of aptamer binding, % at 10 µM | bead flow cytometry, FAM-aptamer displacement from GRK2;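 active = inhibition of aptamer binding above 40%, roughly 3 SD of noise, on plates passing a quality check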;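 also: median bead fluorescence of bound FAM aptamer so fluorescent compounds give negative values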
Target sequence (P25098 whole entry, looked up): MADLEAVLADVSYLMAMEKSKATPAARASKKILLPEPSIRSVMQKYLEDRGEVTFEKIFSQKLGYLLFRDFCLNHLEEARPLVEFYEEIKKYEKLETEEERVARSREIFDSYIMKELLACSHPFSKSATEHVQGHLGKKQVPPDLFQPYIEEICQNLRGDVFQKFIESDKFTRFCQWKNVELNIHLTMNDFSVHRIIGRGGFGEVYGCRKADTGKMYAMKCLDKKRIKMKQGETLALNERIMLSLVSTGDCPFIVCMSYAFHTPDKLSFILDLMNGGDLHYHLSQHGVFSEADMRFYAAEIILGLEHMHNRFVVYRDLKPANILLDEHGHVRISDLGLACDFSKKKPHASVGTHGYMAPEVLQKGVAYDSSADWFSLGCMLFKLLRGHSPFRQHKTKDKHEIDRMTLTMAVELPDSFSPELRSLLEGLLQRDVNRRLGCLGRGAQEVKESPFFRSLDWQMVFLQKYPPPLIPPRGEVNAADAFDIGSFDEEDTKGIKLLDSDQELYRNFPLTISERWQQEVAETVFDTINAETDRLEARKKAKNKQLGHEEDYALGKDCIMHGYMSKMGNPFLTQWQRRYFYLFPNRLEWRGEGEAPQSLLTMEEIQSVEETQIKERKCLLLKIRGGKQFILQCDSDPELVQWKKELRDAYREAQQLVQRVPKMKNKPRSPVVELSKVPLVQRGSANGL
SR-BI DiI inh – inhibitors of mouse SR-BI mediated HDL lipid uptake; Q61009; ldlA[mSR-BI] CHO cells, DiI-HDL uptake fluorescence, 3 h; inhibition, % at 12.5 µM; hit rate 0.96% among 320,000; AID 488896;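 active = mean replicate inhibition of at least 70% and a set share of replicates each scoring 70 or more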;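 also: 0% = median of neutral control wells and 100% = median of positive control wells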
Rin1 Abl inh – blocks binding of human Rin1 to Abl | P00519+Q13671 | TR-FRET Rin1/Abl binding, biochemical | inhibition, % at 7.35 µM | hit rate 0.4% among 360,000 | AID 588664; in the data active = inhibition above about 5%, passing the limit was not always enough
GRK2 CP1 – confirmation of human GRK2 inhibitors displacing RNA aptamer; bead-bound GRK2, FAM-aptamer displacement, flow cytometry; AID 504451; hit rate 4% among 2,000; shares compounds with GRK2 inh; aptamer displacement, % at 10 µM;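 active = aptamer displacement above 40%, near three times the noise of non-fluorescent compounds, on plates passing quality checks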;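 also: negative values mostly reflect intrinsic compound fluorescence rather than true enhancement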
Aptamer quench SP – quenches fluorescent RNA aptamer, GRK2 hit artifact | shares compounds with GRK2 inh | Carboxyfluorescein RNA aptamer on beads, flow cytometry quenching; stronger effect = lower value | fluorescence response (% of DMSO), % at 10 µM | 2,000 tested, under 10 active;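 active = compounds that quench the bead-bound fluorescent RNA probe, cutting fluorescence to under half of the solvent control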;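 also: counterscreen run without GRK2 so only probe quenching by compound is measured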
GRK2 CP2 – human GRK2 inhibition confirmation, cherry pick 2; shares compounds with GRK2 inh; bead-bound GRK2, FAM-aptamer displacement, flow cytometry; inhibition of aptamer binding, % at 10 µM; 360 tested, under 10 active; AID 504782;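 active = inhibition of aptamer binding above 40%, about triple the noise seen with nonglowing compounds, on plates passing quality control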;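 also: negative values mostly come from compounds that fluoresce themselves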
FAM quench CP2 – aptamer fluorescence quenching in GRK2 counter-screen; carboxyfluorescein RNA aptamer beads, flow cytometry quenching; stronger effect = lower value; fluorescence response vs DMSO, % at 10 µM; shares compounds with GRK2 inh; 360 tested, under 10 active;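 active = response vs DMSO under 50%, meaning signal dropped by over half, treated as fluorescence quencher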;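 also: labelled aptamer on streptavidin beads without GRK2 as a quench counter-screen; 100% = bead fluorescence of DMSO wells and lower means quenching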
* marks the source's active call; other numbers are inactive results; · = not tested or not shown.

SMILES | SR-BI uptake up | GRK2 inh | SR-BI DiI inh | Rin1 Abl inh | GRK2 CP1 | Aptamer quench SP | others
O=C(NCC1CC1)C1Cc2c(-c3ccc4c(c3)OCO4)ccnc2O1 (stereo not drawn) | · | · | · | 3 | · | ·
CCOC(=O)C1=C(C)NC(C)=C(C(=O)OC)C1c1cccc(Cl)c1Cl (stereo not drawn) | -15 | 0 | 15 | -2 | -3 | 95
Cc1ccccc1C(=O)NCCc1nnc(SCC(=O)Nc2nc(-c3ccccc3)cs2)n1C | -41 | 55* | 41 | -3 | -2 | 96
O=c1[nH]c(Cc2cccc(C(F)(F)F)c2)nc2ccccc12 | -3 | 0 | 3 | 2 | 0 | 100
Cc1ccc(C(=O)Nn2cnnc2)cc1[N+](=O)[O-] | 19 | 47* | -19 | 0 | 0 | 101
Cn1c(Oc2ccccc2)c(C=O)c2ccccc21 | -10 | 53* | 10 | 4 | -7 | 97
CCOC(=O)[C@@H](NC(=O)CC[C@H]1O[C@@H](n2cc(C)c(=O)[nH]c2=O)C[C@@H]1O)C(C)C | · | · | · | 0 | · | ·
COc1ccc(N(C)C(=O)Cc2c(C(=O)O)n(C)c3ccccc23)c(OC)c1 | 17 | 1 | -17 | 1 | · | ·
O=C(Nc1nc2ccccc2[nH]1)c1cccc([N+](=O)[O-])c1 | -43 | 1 | 43 | -1 | · | ·
CCc1nnc(NS(=O)(=O)c2ccc(NC(=O)COc3ccc4ccccc4c3)cc2)s1 | 16 | 51* | -16 | 2 | 3 | 98
CSc1ccc(S(=O)(=O)NCc2ccc(C)cc2)cc1 | 34 | 71* | -34 | -3 | 0 | 102
OCC[C@@H]1C[C@H](O)[C@@H](O)[C@]2(OCCc3cc(Cl)ccc32)O1 | · | · | · | 3 | · | ·
COc1cc(C(C#N)N2N=C(c3ccccc3)CC2c2ccccc2)ccc1O (stereo not drawn) | 9 | 0 | -9 | -3 | · | ·
COc1cc(/C=C2/SC(=S)N(C)C2=O)ccc1OC(=O)c1ccco1 | -4 | 5 | 4 | -3 | · | ·
C[C@H]1CN([C@@H](C)CO)C(=O)c2cc(Br)cnc2O[C@H]1CN(C)C(=O)Cc1ccccn1 | · | · | · | 3 | · | ·
CCOC(=O)/C(C#N)=c1/s/c(=C2\C=Cc3ccccc3N2CC)c(=O)n1CC | 18 | 65* | -18 | -3 | -20 | 101
Cc1c(NC(=O)c2ccc(S(=O)(=O)N(C)C)cc2)cccc1-n1cnnn1 | -5 | 94* | 5 | 1 | -3 | 98
COC(=O)c1c(C)nc(C)c(C(=O)OC)c1-c1ccc(OC)c(OC)c1 | 18 | 54* | -18 | 2 | -4 | 100
CCS(=O)(=O)Nc1cc2c3c(c1)CCN3C(=O)CC2 | 9 | 45* | -9 | 1 | 5 | 102
COCCn1c(SCC(=O)Nc2cc(C)cc(C)c2)nnc1C(C)C | -18 | 2 | 18 | 0 | · | ·
CCNc1nc(NCC)n2c(SCC(=O)Nc3cc(OC)ccc3OC)nnc2n1 | -10 | 0 | 10 | -1 | · | · | GRK2 CP2=-13;FAM quench CP2=101
O=C(CCS(=O)(=O)c1ccc(Cl)cc1)Nc1ccccc1Br | 12 | 0 | -12 | 1 | · | ·
C=CCn1c(SCC(=O)Nc2cc(C)on2)nc2ccccc21 | · | · | · | -1 | · | ·
CCCCNC(=O)C1(C)CCCCN1CC(=O)c1ccc(OC)cc1 (stereo not drawn) | · | · | · | -4 | · | ·
CN(c1ccccc1)S(=O)(=O)c1ccc(C(=O)N2CCCC2)cc1 | -1 | 58* | 1 | 3 | 0 | 101
Cc1oc(-c2cccc(Cl)c2)nc1CN1CCCC(C(=O)NCc2ccco2)C1 (stereo not drawn) | -1 | 0 | 1 | -2 | 1 | 101
COCCCNCCCCOc1ccc(Br)cc1Cl | -2 | 41* | 2 | -1 | · | · | GRK2 CP2=14;FAM quench CP2=99
O=C(Oc1cccc2c(O)cccc12)c1ccccc1 | 23 | 42* | -23 | -1 | 4 | 102
CN1CCN(c2nc(-c3ccccc3)ncc2S(=O)(=O)c2ccccc2)CC1 | -38 | 0 | 38 | 1 | · | ·
